Here are results for 13 molecules from ChEMBL document CHEMBL3243926, “Prodrugs of 9-beta-D-arabinofuranosyladenine. 1. Synthesis and evaluation of some 5'-(O-acyl) derivatives” (J Med Chem, 1978).

Data set [1] can be described thus: Aqueous solubility of the compound at 0.1 M phosphate buffer after 16 hrs by UV spectrometry. Format: physicochemical. Put shortly: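 Excess solid (10 mg) was agitated for 16 h with 5 mL of 0.1 M phosphate buffer. The mixture was filtered through sintered glass to remove undissolved solid. Dissolved concentration was determined from UV absorbance against values previously determined in buffer.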

Data set [2] relates to Human alphaherpesvirus 1. Kind of data set: Antiviral activity against HSV-1 assessed at 17 ug/ml by plaque reduction assay relative to control. Format: functional. On the set-up: scale not given: the % may be the effect or the level left.
Data set [3] deals with Human alphaherpesvirus 1. The data set can be described thus: Antiviral activity against HSV-1 assessed at 6 ug/ml by plaque reduction assay relative to control. Format: functional. On the set-up: scale not given: the % may be the effect or the level left.
Data set [4] deals with T1, Adenosine deaminase (Bos taurus, UniProt P56658).
T1 sequence (P56658 whole entry): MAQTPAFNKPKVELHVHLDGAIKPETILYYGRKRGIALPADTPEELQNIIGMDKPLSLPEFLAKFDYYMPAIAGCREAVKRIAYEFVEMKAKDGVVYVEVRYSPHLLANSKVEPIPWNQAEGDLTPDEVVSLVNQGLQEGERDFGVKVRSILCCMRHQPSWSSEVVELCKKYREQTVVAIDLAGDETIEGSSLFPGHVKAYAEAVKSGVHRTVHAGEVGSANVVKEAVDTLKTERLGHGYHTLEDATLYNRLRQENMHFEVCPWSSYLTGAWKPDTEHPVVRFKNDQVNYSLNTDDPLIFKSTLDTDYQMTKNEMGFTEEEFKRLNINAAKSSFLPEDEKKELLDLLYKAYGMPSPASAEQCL
The data set can be described thus: Stability of the compound assessed as calf mucosal adenosine deaminase-mediated drug metabolism. Conditions: cattle. Format: ADME.

Data set [5] concerns the target T1, Adenosine deaminase. The data set can be described thus: Inhibition of calf mucosal adenosine deaminase.
Data set [6] has as its system Human alphaherpesvirus 1. The data set can be described thus: Antiviral activity against HSV-1 assessed at 0.6 ug/ml by plaque reduction assay relative to control. Format: functional. The arrangement: scale not given: the % may be the effect or the level left.
The nature of data set [7]: Aqueous stability of the compound assessed as hydrolysis rate at 25 degC by Arrhenius plot. The class given is physicochemical. As to conditions: buffer. In outline:
(§1)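 Ester hydrolysis was followed at pH 6.56 at 60, 80 and 100 °C by HPLC (40:60 methanol-water, 254-nm detection). First-order rates came from log[ester] vs time. An Arrhenius plot of log rate vs reciprocal temperature (K) was extrapolated to 25 °C.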

A short description of data set [8]: Aqueous stability of the compound assessed as time required for 10% decomposition at 25 degC by Arrhenius plot. Format: physicochemical. Conditions: buffer. In outline: as §1
In data set [9] the test system is Human alphaherpesvirus 1. The data set can be described thus: Antiviral activity against HSV-1 assessed at 7 ug/ml by plaque reduction assay relative to control. The class given is functional. On the set-up: scale not given: the % may be the effect or the level left.
The test system of data set [10] is Human alphaherpesvirus 1. Kind of data set: Antiviral activity against HSV-1 assessed at 20 ug/ml by plaque reduction assay relative to control. The arrangement: scale not given: the % may be the effect or the level left. Format: functional.
Data set [11] concerns Human alphaherpesvirus 1. Kind of data set: Antiviral activity against HSV-1 assessed at 6.5 ug/ml by plaque reduction assay relative to control. Format: functional. The arrangement: scale not given: the % may be the effect or the level left.
Data set [12] has as its system Human alphaherpesvirus 1. Kind of data set: Antiviral activity against HSV-1 assessed at 2 ug/ml by plaque reduction assay relative to control. Format: functional. On the set-up: scale not given: the % may be the effect or the level left.
The nature of data set [13]: Half life of the compound. Format: physicochemical.

Values after ≈ are worked out from the molar mass of the structure shown.

Molecule `CC(=O)OC[C@H]1O[C@@H](n2cnc3c(N)ncnc32)[C@@H](O)[C@@H]1O` came in with a solubility at 16 h in [1] of 6600 µg/mL (≈ 21.3 mM). In [2], this molecule returned an Activity of 86%.

Take `CCC(=O)OC[C@H]1O[C@@H](n2cnc3c(N)ncnc32)[C@@H](O)[C@@H]1O`: the solubility at 16 h in [1] worked out at 9200 µg/mL (≈ 28.5 mM). Besides, in data set [3], the Activity amounted to 83%.

In data set [1], `CCCC(=O)OC[C@H]1O[C@@H](n2cnc3c(N)ncnc32)[C@@H](O)[C@@H]1O` came in with a solubility at 16 h of 16100 µg/mL (≈ 47.7 mM). The molecule further had an Activity in [3] of 67%.

As for `CCCCC(=O)OC[C@H]1O[C@@H](n2cnc3c(N)ncnc32)[C@@H](O)[C@@H]1O`, in [1], the solubility at 16 h stood at 8400 µg/mL (≈ 23.9 mM). For the same molecule, the Stability entry in [4] is recorded as “Stable”. In data set [5], the affinity, expressed as Ki, was 11 µM. For the same molecule, the values for the Activity in [3] and in data set [6] were 100% and 90%, respectively. Also, the Drug degradation in data set [7] was 5.4 ×10⁻⁶ /hr. In addition, the Time in data set [8] is listed as 2.25 yr.

Consider `CC(C)CC(=O)OC[C@H]1O[C@@H](n2cnc3c(N)ncnc32)[C@@H](O)[C@@H]1O`, for which, in data set [1], the solubility at 16 h was 19800 µg/mL (≈ 56.4 mM). In addition, the Stability entry in [4] is on record as “Stable”. For the same molecule, the Activity in [9] is recorded as 53%.

Regarding `CC(C)(C)C(=O)OC[C@H]1O[C@@H](n2cnc3c(N)ncnc32)[C@@H](O)[C@@H]1O`, the concentration in solution in data set [1] (solubility at 16 h) was 7000 µg/mL (≈ 19.9 mM). Also, the Stability entry in [4] is “Stable”. Besides, the Activity in data set [10] is given as 11%.

Molecule `CCCCCC(=O)OC[C@H]1O[C@@H](n2cnc3c(N)ncnc32)[C@@H](O)[C@@H]1O` registered a solubility at 16 h in [1] of 2500 µg/mL (≈ 6.84 mM). The Stability entry in data set [4] was “Stable”. The Activity in [11] is listed as 25%.

In data set [1], `CC(C)(C)CC(=O)OC[C@H]1O[C@@H](n2cnc3c(N)ncnc32)[C@@H](O)[C@@H]1O` showed a solubility at 16 h of 7800 µg/mL (≈ 21.3 mM). Further, the Stability entry in data set [4] is recorded as “Stable”. The molecule also gave an Activity in data set [11] of 10%.

The molecule `CCCCCCCC(=O)OC[C@H]1O[C@@H](n2cnc3c(N)ncnc32)[C@@H](O)[C@@H]1O` came in with a solubility at 16 h in [1] of 100 µg/mL (≈ 0.254 mM). In addition, the Activity in data set [12] amounted to 45%.

Molecule `Nc1ncnc2c1ncn2[C@@H]1O[C@H](COC(=O)CCc2ccccc2)[C@@H](O)[C@@H]1O` came in with a solubility at 16 h in [1] of 1500 µg/mL (≈ 3.76 mM). This molecule came in with an Activity in data set [9] of 29%.

Molecule `Nc1ncnc2c1ncn2[C@@H]1O[C@H](COC(=O)c2ccccc2)[C@@H](O)[C@@H]1O` returned a solubility at 16 h in data set [1] of 80 µg/mL (≈ 0.215 mM). In addition, the Activity in data set [11] was determined as 71%.

In data set [13], `Nc1ncnc2c1ncn2[C@@H]1O[C@H](COC=O)[C@@H](O)[C@@H]1O` gave a half-life of 240 h.

Regarding `Nc1ncnc2c1ncn2[C@@H]1O[C@H](CO)[C@@H](O)[C@@H]1O` [VIDARABINE], the Activity in data set [2] came to 100%; in data set [3], 54%; in [6], 0%; in data set [9] it was 63%; in [10], 69%; in [11], 63%. Further, the Activity in data set [12] stood at 64%.
